Assay results reported in ChEMBL document CHEMBL1124366, “Synthesis and biological properties of N63-carboxamides of teicoplanin antibiotics. Structure-activity relationships” (J Med Chem, 1989).
In brackets after ≈: the same amount, converted by molar mass.

Columns and labels:
Assay type in all cases: functional
[1] = test system: Staphylococcus epidermidis; assay: In vitro minimum inhibitory concentration against Staphylococcus epidermis ATCC 12228
Streptococcus pyogenes [2] = assay: Subcutaneously administration into mice infected with Streptococcus pyogenes C 203; conditions: sc
How it was run: (§1)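 Mice (five per treatment group, five groups) infected intraperitoneally with about 10⁵ cells of Strep. pyogenes C 203, about 100× the LD50. ED50 (mg/kg) was calculated from the percentage of mice surviving at each dose on day 7.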

Streptococcus pneumoniae = assay: In vitro minimum inhibitory concentration against Streptococcus pneumoniae UC41
[3] = test system: Staphylococcus haemolyticus; assay: In vitro minimum inhibitory concentration against Staphylococcus hemolyticus 602 cell line; conditions: strain 602
Streptococcus pyogenes [4] = assay: In vitro minimum inhibitory concentration against Streptococcus pyogenes C 203
Enterococcus faecalis = assay: In vitro minimum inhibitory concentration against Streptococcus faecalis ATCC 7080
Staphylococcus aureus = assay: In vitro minimum inhibitory concentration against Staphylococcus aureus Tour
Streptococcus pyogenes [5] = assay: In vivo effective dose given perorally to mice infected with Streptococcus pyogenes C 203; conditions: po; how it was run: as §1

Structure (SMILES) | MIC [1] [µg/mL] | ED50 (Streptococcus pyogenes [2]) [mg/kg] | MIC (Streptococcus pneumoniae) [µg/mL] | MIC [3] [µg/mL] | MIC (Streptococcus pyogenes [4]) [µg/mL] | MIC (Enterococcus faecalis) [µg/mL] | MIC (Staphylococcus aureus) [µg/mL] | ED50 (Streptococcus pyogenes [5]) [mg/kg]
CC(=O)N[C@@H]1[C@H](O[C@@H]2c3ccc(c(Cl)c3)Oc3cc4cc(c3O[C@@H]3O[C@@H](CO)[C@@H](O)[C@H](O)[C@@H]3NC(=O)CCCCCCC(C)C)Oc3ccc(cc3Cl)C[C@H]3NC(=O)[C@H](N)c5ccc(O)c(c5)Oc5cc(O)cc(c5)[C@H](NC3=O)C(=O)N[C@H]4C(=O)N[C@H]3C(=O)N[C@@H]2C(=O)N[C@H](C(=O)NCCCN2CCOCC2)c2cc(O)cc(O[C@H]4O[C@H](CO)[C@@H](O)[C@@H](O)[C@@H]4O)c2-c2cc3ccc2O)O[C@@H](CO)[C@@H](O)[C@@H]1O | 0.12 (≈ 0.0598 µM) | 0.18 | 0.06 (≈ 0.0299 µM) | 0.5 (≈ 0.249 µM) | 0.06 (≈ 0.0299 µM) | 0.12 (≈ 0.0598 µM) | 0.12 (≈ 0.0598 µM) | > 300
CNCCNC(=O)[C@H]1NC(=O)[C@H]2NC(=O)[C@H](NC(=O)[C@@H]3NC(=O)[C@H]4NC(=O)[C@@H](Cc5ccc(c(Cl)c5)Oc5cc3cc(c5O[C@@H]3O[C@@H](CO)[C@@H](O)[C@H](O)[C@@H]3NC(=O)CCCCCCC(C)C)Oc3ccc(cc3Cl)[C@H]2O[C@@H]2O[C@@H](CO)[C@@H](O)[C@H](O)[C@@H]2NC(C)=O)NC(=O)[C@H](N)c2ccc(O)c(c2)Oc2cc(O)cc4c2)c2ccc(O)c(c2)-c2c(O[C@H]3O[C@H](CO)[C@@H](O)[C@@H](O)[C@@H]3O)cc(O)cc21 | 0.12 (≈ 0.062 µM) | 0.08 | 0.12 (≈ 0.062 µM) | 0.12 (≈ 0.062 µM) | 0.06 (≈ 0.031 µM) | 0.12 (≈ 0.062 µM) | 0.12 (≈ 0.062 µM) | 173
CC(=O)N[C@@H]1[C@H](O[C@@H]2c3ccc(c(Cl)c3)Oc3cc4cc(c3O[C@@H]3O[C@@H](CO)[C@@H](O)[C@H](O)[C@@H]3NC(=O)CCCCCCC(C)C)Oc3ccc(cc3Cl)C[C@H]3NC(=O)[C@H](N)c5ccc(O)c(c5)Oc5cc(O)cc(c5)[C@H](NC3=O)C(=O)N[C@H]4C(=O)N[C@H]3C(=O)N[C@@H]2C(=O)N[C@H](C(=O)NCCCCN(C)C)c2cc(O)cc(O[C@H]4O[C@H](CO)[C@@H](O)[C@@H](O)[C@@H]4O)c2-c2cc3ccc2O)O[C@@H](CO)[C@@H](O)[C@@H]1O | 0.06 (≈ 0.0303 µM) | 0.1 | 0.12 (≈ 0.0607 µM) | 0.25 (≈ 0.126 µM) | 0.06 (≈ 0.0303 µM) | 0.12 (≈ 0.0607 µM) | 0.12 (≈ 0.0607 µM) | 90
CC(=O)N[C@@H]1[C@H](O[C@@H]2c3ccc(c(Cl)c3)Oc3cc4cc(c3O[C@@H]3O[C@@H](CO)[C@@H](O)[C@H](O)[C@@H]3NC(=O)CCCCCCC(C)C)Oc3ccc(cc3Cl)C[C@H]3NC(=O)[C@H](N)c5ccc(O)c(c5)Oc5cc(O)cc(c5)[C@H](NC3=O)C(=O)N[C@H]4C(=O)N[C@H]3C(=O)N[C@@H]2C(=O)N[C@H](C(=O)NCCCCCCCN(C)C)c2cc(O)cc(O[C@H]4O[C@H](CO)[C@@H](O)[C@@H](O)[C@@H]4O)c2-c2cc3ccc2O)O[C@@H](CO)[C@@H](O)[C@@H]1O | 0.12 (≈ 0.0594 µM) | 0.18 | 0.12 (≈ 0.0594 µM) | 0.5 (≈ 0.248 µM) | 0.06 (≈ 0.0297 µM) | 0.12 (≈ 0.0594 µM) | 0.12 (≈ 0.0594 µM) | > 300
CCN(CC)CCCNC(=O)[C@H]1NC(=O)[C@H]2NC(=O)[C@H](NC(=O)[C@@H]3NC(=O)[C@H]4NC(=O)[C@@H](Cc5ccc(c(Cl)c5)Oc5cc3cc(c5O[C@@H]3O[C@@H](CO)[C@@H](O)[C@H](O)[C@@H]3NC(=O)CCCCCCC(C)C)Oc3ccc(cc3Cl)[C@H]2O[C@@H]2O[C@@H](CO)[C@@H](O)[C@H](O)[C@@H]2NC(C)=O)NC(=O)[C@H](N)c2ccc(O)c(c2)Oc2cc(O)cc4c2)c2ccc(O)c(c2)-c2c(O[C@H]3O[C@H](CO)[C@@H](O)[C@@H](O)[C@@H]3O)cc(O)cc21 | 0.12 (≈ 0.0602 µM) | 0.05 | 0.06 (≈ 0.0301 µM) | 0.12 (≈ 0.0602 µM) | 0.06 (≈ 0.0301 µM) | 0.12 (≈ 0.0602 µM) | 0.12 (≈ 0.0602 µM) | 90
CC(=O)N[C@@H]1[C@H](O[C@@H]2c3ccc(c(Cl)c3)Oc3cc4cc(c3O[C@@H]3O[C@@H](CO)[C@@H](O)[C@H](O)[C@@H]3NC(=O)CCCCCCC(C)C)Oc3ccc(cc3Cl)C[C@H]3NC(=O)[C@H](N)c5ccc(O)c(c5)Oc5cc(O)cc(c5)[C@H](NC3=O)C(=O)N[C@H]4C(=O)N[C@H]3C(=O)N[C@@H]2C(=O)N[C@H](C(=O)NCc2ccccn2)c2cc(O)cc(O[C@H]4O[C@H](CO)[C@@H](O)[C@@H](O)[C@@H]4O)c2-c2cc3ccc2O)O[C@@H](CO)[C@@H](O)[C@@H]1O | 0.12 (≈ 0.0609 µM) | 0.08 | 0.06 (≈ 0.0305 µM) | 8 (≈ 4.06 µM) | 0.06 (≈ 0.0305 µM) | 0.12 (≈ 0.0609 µM) | 0.12 (≈ 0.0609 µM) | 139
CCN1CCCC1CNC(=O)[C@H]1NC(=O)[C@H]2NC(=O)[C@H](NC(=O)[C@@H]3NC(=O)[C@H]4NC(=O)[C@@H](Cc5ccc(c(Cl)c5)Oc5cc3cc(c5O[C@@H]3O[C@@H](CO)[C@@H](O)[C@H](O)[C@@H]3NC(=O)CCCCCCC(C)C)Oc3ccc(cc3Cl)[C@H]2O[C@@H]2O[C@@H](CO)[C@@H](O)[C@H](O)[C@@H]2NC(C)=O)NC(=O)[C@H](N)c2ccc(O)c(c2)Oc2cc(O)cc4c2)c2ccc(O)c(c2)-c2c(O[C@H]3O[C@H](CO)[C@@H](O)[C@@H](O)[C@@H]3O)cc(O)cc21 (some centres not stated) | 0.06 (≈ 0.0302 µM) | 0.1 | 0.06 (≈ 0.0302 µM) | 0.12 (≈ 0.0603 µM) | 0.06 (≈ 0.0302 µM) | 0.12 (≈ 0.0603 µM) | 0.12 (≈ 0.0603 µM) | 140
CC(=O)N[C@@H]1[C@H](O[C@@H]2c3ccc(c(Cl)c3)Oc3cc4cc(c3O[C@@H]3O[C@@H](CO)[C@@H](O)[C@H](O)[C@@H]3NC(=O)CCCCCCC(C)C)Oc3ccc(cc3Cl)C[C@H]3NC(=O)[C@H](N)c5ccc(O)c(c5)Oc5cc(O)cc(c5)[C@H](NC3=O)C(=O)N[C@H]4C(=O)N[C@H]3C(=O)N[C@@H]2C(=O)N[C@H](C(=O)NCCCCCN(C)C)c2cc(O)cc(O[C@H]4O[C@H](CO)[C@@H](O)[C@@H](O)[C@@H]4O)c2-c2cc3ccc2O)O[C@@H](CO)[C@@H](O)[C@@H]1O | 0.12 (≈ 0.0602 µM) | 0.12 | 0.06 (≈ 0.0301 µM) | 0.5 (≈ 0.251 µM) | 0.06 (≈ 0.0301 µM) | 0.12 (≈ 0.0602 µM) | 0.12 (≈ 0.0602 µM) | 112
CCNCCCNC(=O)[C@H]1NC(=O)[C@H]2NC(=O)[C@H](NC(=O)[C@@H]3NC(=O)[C@H]4NC(=O)[C@@H](Cc5ccc(c(Cl)c5)Oc5cc3cc(c5O[C@@H]3O[C@@H](CO)[C@@H](O)[C@H](O)[C@@H]3NC(=O)CCCCCCC(C)C)Oc3ccc(cc3Cl)[C@H]2O[C@@H]2O[C@@H](CO)[C@@H](O)[C@H](O)[C@@H]2NC(C)=O)NC(=O)[C@H](N)c2ccc(O)c(c2)Oc2cc(O)cc4c2)c2ccc(O)c(c2)-c2c(O[C@H]3O[C@H](CO)[C@@H](O)[C@@H](O)[C@@H]3O)cc(O)cc21 | 0.06 (≈ 0.0306 µM) | 0.1 | 0.12 (≈ 0.0611 µM) | 0.12 (≈ 0.0611 µM) | 0.06 (≈ 0.0306 µM) | 0.12 (≈ 0.0611 µM) | 0.12 (≈ 0.0611 µM) | 112
